Results taken from ChEMBL document CHEMBL4706620, “Design, synthesis, biological activity evaluation of 3-(4-phenyl-1H-imidazol-2-yl)-1H-pyrazole derivatives as potent JAK 2/3 and aurora A/B kinases multi-targeted inhibitors” (Eur J Med Chem, 2021).
Calls of active or inactive are those of the source. No cut-off for these calls is given here.

Columns and labels:
HCT-116 [1] = test: Cell cycle arrest in human HCT116 cells assessed as accumulation of diploid cells at G1 phase at 10 uM incubated for 48 hrs by propidium iodide staining based flow cytometric analysis (reference value: 77.62 %); assay type: functional
JAK2/JAK3 (Homo sapiens) [2] = target: T1, JAK2/JAK3 (Homo sapiens) (UniProt P52333+O60674); test: Inhibition of JAK2/3 in human K562 cells assessed as inhibition of STAT3 phosphorylation at 1 to 20 uM measured after 48 hrs by Western blot analysis; assay type: cell-based; conditions: dose 1-20 µM
T1 sequence (O60674 whole entry, looked up): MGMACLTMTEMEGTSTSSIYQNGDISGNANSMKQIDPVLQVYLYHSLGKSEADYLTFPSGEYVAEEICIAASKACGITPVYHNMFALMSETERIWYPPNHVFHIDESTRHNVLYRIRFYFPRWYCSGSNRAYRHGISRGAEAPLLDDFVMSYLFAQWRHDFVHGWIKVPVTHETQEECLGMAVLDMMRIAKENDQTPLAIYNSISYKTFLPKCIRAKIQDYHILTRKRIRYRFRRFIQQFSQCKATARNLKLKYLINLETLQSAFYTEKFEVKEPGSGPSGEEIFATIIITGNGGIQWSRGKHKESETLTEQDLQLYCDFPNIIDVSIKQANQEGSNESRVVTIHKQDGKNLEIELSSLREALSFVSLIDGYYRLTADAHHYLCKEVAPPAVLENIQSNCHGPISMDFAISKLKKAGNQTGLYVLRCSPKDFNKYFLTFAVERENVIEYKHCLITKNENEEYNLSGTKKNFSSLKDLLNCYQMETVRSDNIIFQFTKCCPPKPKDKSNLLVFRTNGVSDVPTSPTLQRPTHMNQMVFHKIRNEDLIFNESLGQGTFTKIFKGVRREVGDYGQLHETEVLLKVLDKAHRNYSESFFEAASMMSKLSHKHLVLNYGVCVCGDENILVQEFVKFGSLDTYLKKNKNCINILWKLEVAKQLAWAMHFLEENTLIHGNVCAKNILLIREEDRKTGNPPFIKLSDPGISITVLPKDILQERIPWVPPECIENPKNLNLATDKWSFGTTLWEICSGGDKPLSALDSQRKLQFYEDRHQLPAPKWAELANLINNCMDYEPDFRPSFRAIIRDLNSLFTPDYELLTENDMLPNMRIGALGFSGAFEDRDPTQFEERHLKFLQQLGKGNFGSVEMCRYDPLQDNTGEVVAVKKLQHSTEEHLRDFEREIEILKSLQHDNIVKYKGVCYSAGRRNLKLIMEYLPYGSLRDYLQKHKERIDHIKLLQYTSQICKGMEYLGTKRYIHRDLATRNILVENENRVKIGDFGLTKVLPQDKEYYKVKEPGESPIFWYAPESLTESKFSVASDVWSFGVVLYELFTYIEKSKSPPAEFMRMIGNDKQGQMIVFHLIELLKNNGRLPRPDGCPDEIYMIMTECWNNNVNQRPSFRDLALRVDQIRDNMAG
T1 sequence (P52333 whole entry, looked up): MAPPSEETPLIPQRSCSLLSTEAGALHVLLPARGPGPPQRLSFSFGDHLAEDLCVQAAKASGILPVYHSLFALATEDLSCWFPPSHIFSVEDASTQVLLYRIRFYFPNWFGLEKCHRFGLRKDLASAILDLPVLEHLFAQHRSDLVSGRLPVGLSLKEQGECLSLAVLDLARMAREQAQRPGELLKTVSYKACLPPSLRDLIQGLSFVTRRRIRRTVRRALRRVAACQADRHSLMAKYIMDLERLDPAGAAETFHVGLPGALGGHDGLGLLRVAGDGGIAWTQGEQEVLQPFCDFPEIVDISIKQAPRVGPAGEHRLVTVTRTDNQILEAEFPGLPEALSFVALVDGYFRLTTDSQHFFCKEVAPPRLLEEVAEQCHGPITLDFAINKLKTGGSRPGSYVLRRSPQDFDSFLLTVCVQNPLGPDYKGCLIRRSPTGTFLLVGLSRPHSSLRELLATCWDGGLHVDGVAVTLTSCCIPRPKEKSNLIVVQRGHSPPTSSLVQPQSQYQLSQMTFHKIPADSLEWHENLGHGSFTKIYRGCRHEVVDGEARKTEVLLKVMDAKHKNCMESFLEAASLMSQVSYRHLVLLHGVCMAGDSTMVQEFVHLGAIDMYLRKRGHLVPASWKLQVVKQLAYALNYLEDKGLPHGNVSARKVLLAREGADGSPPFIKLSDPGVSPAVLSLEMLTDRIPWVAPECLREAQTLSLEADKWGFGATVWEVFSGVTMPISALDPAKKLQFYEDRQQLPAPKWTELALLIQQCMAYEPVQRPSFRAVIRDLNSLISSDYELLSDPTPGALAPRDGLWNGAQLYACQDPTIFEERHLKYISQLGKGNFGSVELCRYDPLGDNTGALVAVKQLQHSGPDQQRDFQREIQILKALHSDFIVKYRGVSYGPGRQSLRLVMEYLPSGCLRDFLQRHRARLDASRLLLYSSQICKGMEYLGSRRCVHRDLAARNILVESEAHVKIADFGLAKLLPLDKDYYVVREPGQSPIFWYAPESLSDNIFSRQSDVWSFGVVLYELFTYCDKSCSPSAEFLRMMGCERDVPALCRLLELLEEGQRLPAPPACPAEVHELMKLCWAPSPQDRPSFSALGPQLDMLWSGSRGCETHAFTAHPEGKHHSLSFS
Outline: (§1)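 K562 or HCT116 cells treated 48 h at 1, 10 and 20 µM alongside untreated control; lysed in cold RIPA, protein by BCA, SDS-PAGE, nitrocellulose transfer, 5% milk block, primary antibody overnight at 4 °C, secondary 1 h; p-Aurora A, p-Aurora B, p-STAT3, p-STAT5 probed with GAPDH loading control.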

HCT-116 [3] = test: Cell cycle arrest in human HCT116 cells assessed as accumulation of diploid cells at S phase at 20 uM incubated for 48 hrs by propidium iodide staining based flow cytometric analysis (reference value: 11.92 %); assay type: functional
K562 [4] = test: Cell cycle arrest in human K562 cells assessed as accumulation of diploid cells at G2 phase at 10 uM incubated for 48 hrs by propidium iodide staining based flow cytometric analysis (reference value: 7.73 %); assay type: functional
K562 [5] = test: Cell cycle arrest in human K562 cells assessed as accumulation at […] phase at 1 uM incubated for 48 hrs by propidium iodide staining based flow cytometric analysis (reference value: 1.90 %); assay type: functional
K562 [6] = test: Cell cycle arrest in human K562 cells assessed as accumulation of diploid cells at G1 phase at 10 uM incubated for 48 hrs by propidium iodide staining based flow cytometric analysis (reference value: 56.33 %); assay type: functional
Aurora kinase A = target: T2, Aurora kinase A (Homo sapiens, UniProt O14965); test: Inhibition of Aurora A (unknown origin) incubated for 40 mins in presence of ATP by Kinase-glo luminescence assay
T2 sequence (O14965 whole entry): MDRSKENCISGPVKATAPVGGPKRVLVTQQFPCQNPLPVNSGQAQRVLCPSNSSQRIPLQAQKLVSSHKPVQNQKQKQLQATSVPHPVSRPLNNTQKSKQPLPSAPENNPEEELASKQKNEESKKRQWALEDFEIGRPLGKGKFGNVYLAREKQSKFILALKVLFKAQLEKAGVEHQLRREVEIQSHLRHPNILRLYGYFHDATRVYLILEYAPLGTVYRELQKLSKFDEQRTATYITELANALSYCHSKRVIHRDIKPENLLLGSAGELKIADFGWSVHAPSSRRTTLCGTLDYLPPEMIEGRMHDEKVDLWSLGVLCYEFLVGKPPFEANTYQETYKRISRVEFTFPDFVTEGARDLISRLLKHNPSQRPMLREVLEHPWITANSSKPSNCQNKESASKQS

HCT-116 [7] = test: Cell cycle arrest in human HCT116 cells assessed as accumulation of diploid cells at G2 phase at 20 uM incubated for 48 hrs by propidium iodide staining based flow cytometric analysis (reference value: 10.46 %); assay type: functional
HCT-116 [8] = test: Cell cycle arrest in human HCT116 cells assessed as accumulation of diploid cells at G1 phase at 20 uM incubated for 48 hrs by propidium iodide staining based flow cytometric analysis (reference value: 77.62 %); assay type: functional
K562 [9] = test: Antiproliferative activity against human K562 cells assessed as reduction in cell growth measured after 72 hrs by CCK8 assay; assay type: functional, cell-based; conditions: K562, 72 h
HCT-116 [10] = test: Cell cycle arrest in human HCT116 cells assessed as accumulation of diploid cells at S phase at 1 uM incubated for 48 hrs by propidium iodide staining based flow cytometric analysis (reference value: 11.92 %); assay type: functional
Homo sapiens [11] = organism: Homo sapiens; test: Selectivity for JAK3 (unknown origin) over Aurora B (unknown origin)
JAK2/JAK3 (Homo sapiens) [12] = target: T1, JAK2/JAK3 (Homo sapiens); test: Inhibition of JAK2/3 in human K562 cells assessed as inhibition of STAT5 phosphorylation at 1 to 20 uM measured after 48 hrs by Western blot analysis; assay type: cell-based; conditions: dose 1-20 µM; outline: as §1
HCT-116 [13] = test: Cell cycle arrest in human HCT116 cells assessed as accumulation of diploid cells at S phase at 10 uM incubated for 48 hrs by propidium iodide staining based flow cytometric analysis (reference value: 11.92 %); assay type: functional
HCT-116 [14] = test: Cell cycle arrest in human HCT116 cells assessed as accumulation of diploid cells at G2 phase at 10 uM incubated for 48 hrs by propidium iodide staining based flow cytometric analysis (reference value: 10.46 %); assay type: functional
Aurora kinase B = Aurora kinase B (Homo sapiens, UniProt Q96GD4); test: Inhibition of Aurora B phosphorylation in human HCT116 cells incubated for 48 hrs by Western blot analysis; assay type: cell-based; conditions: HCT-116, dose 1-20 µM; outline: as §1
Sequence of Aurora kinase B (Q96GD4 whole entry): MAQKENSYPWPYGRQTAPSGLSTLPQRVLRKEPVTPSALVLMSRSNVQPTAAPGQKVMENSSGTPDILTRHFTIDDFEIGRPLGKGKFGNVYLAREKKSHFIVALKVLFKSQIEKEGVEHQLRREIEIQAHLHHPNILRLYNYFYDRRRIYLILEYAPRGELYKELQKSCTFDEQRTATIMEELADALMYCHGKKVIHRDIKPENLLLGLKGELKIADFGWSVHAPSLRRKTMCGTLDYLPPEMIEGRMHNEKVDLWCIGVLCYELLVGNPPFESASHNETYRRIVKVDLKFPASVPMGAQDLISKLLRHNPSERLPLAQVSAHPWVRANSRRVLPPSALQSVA

Homo sapiens [15] = organism: Homo sapiens; test: Selectivity for JAK2 (unknown origin) over Aurora A (unknown origin)

- inhibition (JAK2/JAK3 (Homo sapiens) [2]): Active
- IC50 (Aurora kinase A): 0.939 µM
- IC50 (K562 [9]): 6.73 µM
- Selectivity ratio (Homo sapiens [11]): 20
- inhibition (JAK2/JAK3 (Homo sapiens) [12]): Active
- inhibition (Aurora kinase B): Dose-dependent effect
- Selectivity ratio (Homo sapiens [15]): 20
Compound: O=C(Nc1c[nH]nc1-c1nc(-c2ccc(CN3CCOCC3)cc2)c[nH]1)c1cccc(Cl)c1
- Activity (HCT-116 [1]): 66.57%
- Activity (HCT-116 [3]): 17.92%
- Activity (K562 [4]): 16.27%
- Activity (K562 [5]): 1.9%
- Activity (K562 [6]): 47.87%
- Activity (HCT-116 [7]): 24.55%
- Activity (HCT-116 [8]): 57.52%
- Activity (HCT-116 [10]): 14.46%
- Activity (HCT-116 [13]): 17.27%
- Activity (HCT-116 [14]): 16.16%
